bCat KO growth: beta-catenin-lacking colon tumor cell growth suppression | HCT116 beta-catenin knockout viability, CellTiter-Glo, 60 h; hits give low values | viability, % at 10 µM | hit rate 1.5% among 140,000 | AID 818;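 active = viability at or under a set limit, the compound median less 4 SD, cut at about 6% in these data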;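 note: 0% = Hyamine 1622 control at 20 µM and 100% = untreated cell control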
sdo1 growth: compounds rescuing growth of sdo1-depleted yeast, bone marrow failure model. S. cerevisiae sdo1-depleted JHY4D growth rescue, OD600 30 h; hits give high values; pdr5 snq2 efflux-pump mutant strain. z-score at 10 µM. hit rate 0.21% among 140,000;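 active = z-score above 3 at both the 24 hr and the 30 hr optical density reads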;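 note: z-score against mean and SD of all compound wells on the same plate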
PTEN del growth: PTEN-deleted cell growth suppression; HCT116 PTEN-null viability, CellTiter-Glo, 60 h; hits give low values; AID 827; viability, % at 10 µM; hit rate 1.2% among 140,000;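 active = viability at or below a set limit, 4 SD under the median of all tested compounds, cut at about 3.7% in these data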;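 note: PTEN knockout HCT116 line with beta catenin targeted HCT116 as companion control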
Autophagy HCS: alters autophagy in cells | MEF GFP-LC3 puncta imaging; test concentration mostly 10 µM | calls only at 10 µM (by protocol) | hit rate 0.98% among 190,000 | AID 463193;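 active = percentage of spot-positive cells more than 3 SD above its plate mean, without a fluorescence outlier flag or 80% toxicity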;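 note: spot-positive cell cutoff set from DMSO-treated cells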
Dynein transport: blocks dynein driven cargo transport along microtubules | 3617.4 mouse cells, GR-EGFP nuclear translocation imaging; test concentration mostly 20 µM; stimulated with dexamethasone, 1 µM; hits give low values | z-score, hits read low | hit rate 0.47% among 220,000;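 active = plate z-score of nuclear minus cytoplasmic receptor signal below a set negative limit, without overly bright fluorescence or cell loss, cut at about -3.5 in these data, passing the limit was not always enough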;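 note: z-score of nuclear minus cytoplasmic ring GR-EGFP intensity difference per well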
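Also added: dexamethasone, 1.0 µM final. Medium: tet-free, stripped-serum medium. Detection: fixed, Hoechst-stained cells imaged at 10x for EGFP. Read-out: nuclear-to-cytoplasmic GR-EGFP distribution per well. Times: induction 48 h, compound 1 h, agonist 30 min.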
* = called active by the depositor; i = inactive; u = inconclusive; x = no result given; + = active, no number; [ ] = another dose, or the depositor's remark. Sampled rows, rich in hits. Any-hit rate of the full collection: about 2.2%.

SMILES	bCat KO growth	sdo1 growth	PTEN del growth	Autophagy HCS	Dynein transport
COc1ccccc1C(=O)Nc1onc(C)c1C#N	x	x	x	i	0.06
CCOC(=O)c1cc(CC)sc1N	104	0.13	101	i	0.18
CCC(=O)c1ccc(SC(=O)N(C)C)cc1O	x	x	x	x	1.1
Cc1cc(C)c2nc(N3CCC(C(=O)NCCCN4CC(C)CC(C)C4)CC3)sc2c1 (centres undefined)	x	x	x	+	5.3
CC(C)c1nc(SCc2c(F)cccc2Cl)c2c(=O)n(C)c(=O)n(C)c2n1	3.5*	0.28	3.7*	i	-0.18
COCCNC(=S)N1CCc2cc(OC)c(OC)cc2C1COc1ccc(C(C)C)cc1 (centres undefined)	74	0.56	67	i	0.57
COc1ccccc1N1CCN(/N=C/C=C/c2ccccc2[N+](=O)[O-])CC1	x	x	x	x	0.029
CCOc1ccc(/C=C/C(=O)c2cc(Br)ccc(=O)c2O)cc1	9	12	9	i	-1.1
c1ccc(-c2cn3nc(-c4ccccc4)cnc3n2)cc1	98	1.1	100	+	-0.42
COc1ccccc1NC(=O)c1cc2ccccc2o/c1=N\O	4.5*	-1.1	2.7*	x	x
CCO[C@@H]1OC(C(=O)N2CCN(Cc3ccccc3)CC2)=C[C@H](c2ccccc2)[C@H]1CCCO	x	x	x	i	-0.2
FC(F)(F)c1nc2ccccc2n2c(-c3ccc(Cl)cc3)nnc12	4.8*	-0.34	10	i	-0.57
COc1ccc(C(=O)C[n+]2cc(-c3ccc(OC)cc3)n3c2CCCC3)cc1	x	x	x	i	-1.1
Cc1ccc(-c2oc3ccccc3c(=O)c2OCC(=O)O)cc1	x	x	x	i	-0.44
CCOC(=O)c1nc2sc3c(c2c(=O)[nH]1)CCCC3	102	0.82	96	i	-0.11
Cc1ccc2c(c1)c1ccc3c(c1n2C)C(=O)C=CC3=O	x	x	x	x	-6.9*
Cc1ccc2c(c1C)NC(C)CC2C (centres undefined)	102	0.5	93	i	0.19
O=C(Nc1cccc(Cl)c1)Nc1cc(S(=O)(=O)N2CCCCC2)ccc1Cl	3.9*	-1	2.4*	i	-0.6
OCCN1CCN(c2nc(-c3ccccc3)nc3c2oc2ccccc23)CC1	11	-0.78	16	i	0.26
Cc1ccc(NC(=O)CCC(=O)OCC(=O)c2ccc(Oc3ccc([N+](=O)[O-])cc3)cc2)cc1C	80	-0.14	89	i	-0.69
Nc1c(N(C(=O)Nc2ccc(Cl)c(Cl)c2)C2CCCC2)c(=O)[nH]c(=O)n1Cc1ccccc1	1.4*	1.3	1.4*	i	-0.43
N#CC1=C(N)N2C(=C(C#N)C1c1ccccc1)Sc1ccccc12 (centres undefined)	90	-0.19	91	+	-0.41
Oc1ccc(CN2CCN(c3ccccc3)CC2)c2cccnc12	3.0*	-0.05	2.8*	i	0.61
COc1cccc(/C=N/NC(=O)c2cc3c(OC)cccc3[nH]2)c1O	6.0*	1.5	2.6*	i	1.6
COc1ccc(N=c2oc3c(OC)cccc3cc2C(=O)NCc2ccco2)cc1OC	84	0.15	82	+	0.45
SMILES	bCat KO growth	sdo1 growth	PTEN del growth	Autophagy HCS	Dynein transport
COc1ccc(C(NC(C)=O)c2ccc3cccnc3c2O)c(OC)c1 (centres undefined)	3.7*	1.8	2.5*	x	x
Cc1cccc(NC(=S)NC23CN4CN(CN(C4)C2)C3)c1C	x	x	x	i	2.8
Cc1nnc(SCC(=O)NCc2ccc3c(c2)OCO3)n1C	x	x	x	i	-0.06
Cc1cccc(C(=O)N=c2c(C#N)cc3c(=O)n4cccc(C)c4nc3n2Cc2ccco2)c1	92	0.35	82	+	-1.7
O=C1c2cccc3c(N4CCCCC4)ccc(c23)C(=O)N1CCO	16	-0.99	40	+	-0.62
CSc1ccc(/C=c2\s/c(=C\C(=O)C(C)(C)C)n(CC(=O)NCCC3=CCCCC3)c2=O)cc1	68	0.66	58	+	1
COc1cc(C(=O)Nc2ccc3c(c2)N(C(=O)CN2CCN(C)CC2)c2ccccc2CC3)cc(OC)c1OC	x	x	x	x	0.4
C=CCn1c(SCC(=O)c2[nH]c(C)c(C(=O)OCC)c2C)nc2scc(-c3ccc(OC)cc3)c2c1=O	1.7*	1.2	1.6*	i	0.091
CC(C)C(=O)NC(c1ccco1)c1ccc2cccnc2c1O (centres undefined)	3.5*	1.1	2.0*	i	-0.48
CCOC(=O)N1CCN(CCC(=O)c2ccc(Cl)cc2)CC1	88	-0.84	76	i	-5.4*
N#C/C(=C\c1ccc(C(=O)O)cc1)c1nc2sc3c(c2c(=O)[nH]1)CCCC3	x	x	x	x	-1.3
CC(C)c1ccc(NC(=O)NC2CCN(CC(=O)Nc3cccc4ccccc34)CC2)cc1	57	1.2	58	+	0.47
COc1ccc(-c2cc(C(F)F)n3ncc(C(=O)Nc4ccc(C(=O)N5CCOCC5)cc4)c3n2)cc1	x	x	x	+	1.6
CSc1ccccc1C(=O)NCCOc1cccc(C)c1	x	x	x	i	-0.15
Cc1nc2ccc(NC(=O)c3cc([N+](=O)[O-])cc([N+](=O)[O-])c3Cl)cc2s1	97	-2.1	88	i	-3.6*
COc1cccc(/C=N/Nc2nc3ccccc3n3cnnc23)c1	99	0.54	93	i	0.56
CCN1CCc2c(OCC(=O)Nc3ccc4c(c3)OCCO4)cccc2C1=O	x	x	x	i	0.22
CCCOc1ccc(N2C(=O)CC(N3CCN(CCN=CC4C(=O)CC(C)(C)CC4=O)CC3)C2=O)cc1 (centres undefined)	x	x	x	i	-0.13
CC(=O)N(Cc1ccc(F)cc1)c1cccc(C)c1C	x	x	x	i	-1.2
O=S(=O)(c1ccc2c(c1)C(=NO)c1cc(S(=O)(=O)N3CCCCC3)ccc1-2)N1CCCCC1	0.9*	-0.49	1.6*	u	0.4
CCC(CC)c1nnc(NC(=O)C2=NNC(=O)CC2)s1	x	x	x	i	-0.24
CCN1CCN(CCCN(Cc2ccco2)C(=S)Nc2cccc(Cl)c2C)CC1	x	x	x	+	0.53
CN1CCN(C(=O)CSc2nc(-c3cccs3)cc(-c3cccs3)c2C#N)CC1	3.1*	-2	4	i	0.069
COc1cc(NCc2ccccc2O)c2ncccc2c1	x	x	x	x	-0.38
C/C(=N/NC(=O)c1ccc(Cl)s1)c1ccc(NC(=O)COc2ccc(Cl)cc2)cc1	35	-0.49	23	i	-0.23
CCC1CCCCN1S(=O)(=O)c1ccc2c(c1)CCN2C(=O)C1CCC1 (centres undefined)	60	-1.7	63	i	-1.6
O=C(COc1ccccc1)NC(Cc1c[nH]c2ccccc12)C(=O)O (centres undefined)	84	0.85	91	i	-0.63
CCn1c(C)[n+](CC(O)COCC2CC=CCC2)c2ccccc21 (centres undefined)	84	0.19	78	i	-1.1
COc1ccc(CCN(C)CC(=O)Nc2cc(C)nc3ccccc23)cc1OC	x	x	x	x	-0.0029

Source: PubChem (several laboratories)
